# In ChEMBL document CHEMBL1649384, “Synthesis and antiproliferative activity of novel symmetrical alkylthio- and alkylseleno-imidocarbamates” (Eur J Med Chem, 2011):
# Legend:
# PC-3 = assay: Cytotoxicity against human PC3 cells after 72 hrs by MTT assay; type: functional; conditions: PC-3, 72 h; for CC50: read-out: LC50 (the source's name)
# Outline: (§1)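 Cells seeded per well: Hep-G2 1×10⁴, HT-29 4×10³, K-562 4×10³, MCF-7 1.2×10⁴, MCF-10A 7×10³, PC-3 2×10³. MCF-10A were grown in supplemented MEBM at 37 °C, 5% CO₂. Five concentrations were tested between 0.01 and 100, with 72 h exposure. Formazan was read by A590. GI₅₀ was taken relative to untreated controls, from at least three independent experiments.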
# HepG2 = assay: Cytotoxicity against human HepG2 cells after 72 hrs by MTT assay; type: functional; conditions: HepG2, 72 h; for CC50: read-out: LC50 (the source's name); outline: as §1
# HT-29 = assay: Cytotoxicity against human HT-29 cells after 72 hrs by MTT assay; type: functional; conditions: HT-29, 72 h; for CC50: read-out: LC50 (the source's name); outline: as §1
# K562 = assay: Cytotoxicity against human K562 cells after 72 hrs by MTT assay; type: functional; conditions: K562, 72 h; for CC50: read-out: LC50 (the source's name); outline: as §1
# MCF7 = assay: Cytotoxicity against human MCF7 cells after 72 hrs by MTT assay; type: functional; conditions: MCF7, 72 h; outline: as §1
# [1] = Cytotoxicity against human MCF10A cells after 72 hrs by MTT assay; type: cell-based, MCF-10A; conditions: for GI50 at 72 h: MCF10A cells; for LC50 / TGI: mcf-10a, 72 h; outline: as §1
Structure (SMILES),GI50 (PC-3) [µM],TGI (PC-3) [µM],CC50 (PC-3) [µM],GI50 (HepG2) [µM],TGI (HepG2) [µM],CC50 (HepG2) [µM],GI50 (HT-29) [µM],TGI (HT-29) [µM],CC50 (HT-29) [µM],GI50 (K562) [µM],TGI (K562) [µM],CC50 (K562) [µM],GI50 (MCF7) [µM],LC50 (MCF7) [µM],TGI (MCF7) [µM],GI50 at 72 h [1] [µM],LC50 [1] [µM],TGI [1] [µM]
CS/C(=N\C(=O)c1c2ccccc2nc2ccccc12)NC(=O)c1c2ccccc2nc2ccccc12,51.1,87.3,> 100,90.2,> 100,> 100,69.2,> 100,> 100,45,76,> 100,27.7,> 100,> 100,1,> 100,> 100
O=C(/N=C(/NC(=O)c1cccs1)[Se]Cc1ccccc1)c1cccs1,49.9,> 100,> 100,34.7,58.1,81.5,55.1,> 100,> 100,29.5,58.5,87.4,72.5,> 100,> 100,72.5,> 100,> 100
C[Se]/C(=N\C(=O)c1cc2ccccc2s1)NC(=O)c1cc2ccccc2s1,37.2,65.6,94,9.59,41,73.3,5.62,> 100,> 100,32.4,61,89.5,5.07,80.6,32.7,0.49,73.21,34.65
O=C(/N=C(/NC(=O)c1ccc2c(c1)OCO2)[Se]Cc1ccccc1)c1ccc2c(c1)OCO2,> 100,> 100,> 100,> 100,> 100,> 100,57.3,> 100,> 100,97.8,> 100,> 100,55.3,> 100,> 100,55.3,> 100,> 100
C[Se]/C(=N\C(=O)c1ccc2c(c1)OCO2)NC(=O)c1ccc2c(c1)OCO2,4.24,36.8,> 100,5.84,23.6,73.1,0.53,> 100,> 100,9.23,46.3,85.2,0.99,> 100,52.8,5.58,> 100,45.97
CS/C(=N\C(=O)c1cccs1)NC(=O)c1cccs1,39,98.2,> 100,> 100,> 100,> 100,77.9,> 100,> 100,72.6,> 100,> 100,44.5,> 100,89,19.7,90.5,55.1
CS/C(=N\C(=O)c1csc([N+](=O)[O-])c1)NC(=O)c1csc([N+](=O)[O-])c1,41.5,82.5,> 100,63.4,> 100,> 100,51.8,> 100,> 100,56.9,98.7,> 100,44.6,> 100,78.1,1.55,75.14,21.35
CS/C(=N\C(=O)c1sccc1Cl)NC(=O)c1sccc1Cl,24.7,57.4,90.1,65.2,> 100,> 100,35.6,> 100,> 100,37,78.9,> 100,10.3,> 100,57.1,0.09,64.11,23.72
C[Se]/C(=N\C(=O)c1c2ccccc2nc2ccccc12)NC(=O)c1c2ccccc2nc2ccccc12,41.3,80.1,> 100,22.3,52.4,82.5,7.63,> 100,> 100,27.2,61,94.8,73.9,> 100,> 100,18.2,88.31,53.28
O=C(/N=C(/NC(=O)c1cc2ccccc2s1)[Se]Cc1ccccc1)c1cc2ccccc2s1,30.5,58.4,86.3,21,49,77,6.51,> 100,> 100,14.9,42.8,70.6,37.9,87.9,62.9,37.9,87.9,62.92
O=C(/N=C(/NC(=O)c1c2ccccc2nc2ccccc12)[Se]Cc1ccccc1)c1c2ccccc2nc2ccccc12,42.3,77.4,> 100,30.4,64.5,98.5,26.9,> 100,> 100,9.6,44.5,80.7,53.7,> 100,88.1,53.7,> 100,88.14
CS/C(=N\C(=O)c1ccco1)NC(=O)c1ccco1,56.2,> 100,> 100,> 100,> 100,> 100,77.1,> 100,> 100,64.8,> 100,> 100,56.1,> 100,> 100,8.22,85.69,46.52
O=C(/N=C(/NC(=O)c1csc([N+](=O)[O-])c1)[Se]Cc1ccccc1)c1csc([N+](=O)[O-])c1,35.9,69.2,> 100,34.1,62.8,91.6,9.25,> 100,> 100,23.5,55.8,88.2,24.4,83.8,54.1,24.4,83.76,54.1
O=C(/N=C(/NC(=O)c1ccco1)[Se]Cc1ccccc1)c1ccco1,30.5,57.6,84.8,7.65,39.5,76.5,7.19,89.1,89.1,9.53,44.2,80.6,8.8,> 100,58,8.8,> 100,57.98
O=C(/N=C(/NC(=O)c1sccc1Cl)[Se]Cc1ccccc1)c1sccc1Cl,52.7,> 100,> 100,4.42,45.5,> 100,6.51,> 100,> 100,7.63,95.8,> 100,3.68,> 100,28.3,3.68,> 100,28.33
CS/C(=N\C(=O)c1ccno1)NC(=O)c1ccno1,99.2,> 100,> 100,> 100,> 100,> 100,> 100,> 100,> 100,> 100,> 100,> 100,77.8,> 100,> 100,16.9,> 100,> 100
O=C(/N=C(/NC(=O)c1ccno1)[Se]Cc1ccccc1)c1ccno1,53.1,> 100,> 100,9.12,58.9,> 100,6.82,> 100,> 100,20,57.3,94.7,7.8,> 100,> 100,7.8,> 100,> 100
